In brackets after ≈: the same amount, converted by molar mass.
How the values were obtained:
Assay type in all cases: functional
HEp-2 [1] = experiment: Cytotoxicity against human Hep2 cells at 10 ug/mL after 72 hrs by MTT assay; details: HEp-2, 72 h, read-out: GI
In short: (§1)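 MTT antiproliferative assay. Cells were diluted to 10⁵ cells/mL in 96-well plates and preincubated for 24 h at 37 °C in humid 5% CO₂. Compounds or vincristine (reference) were then added. Formazan was dissolved and OD read at 540 nm, compared with medium-only control cells. Run in triplicate.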

Candida albicans [2] = experiment: Antimicrobial activity against Candida albicans UFPEDA 1007 after 48 hrs by twofold serial dilution technique; details: UFPEDA 1007, 48 h
In short: (§2)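 MIC was determined by twofold serial dilution. Bacteria were tested in plates at 10⁵ CFU/plate and read after 20 h. C. albicans was tested in tubes at 10³ CFU/tube and read after 48 h. All incubations were at 35 °C. Medium plus DMSO served as the negative control.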

Staphylococcus aureus [3] = experiment: Antimicrobial activity against multidrug-resistant Staphylococcus aureus H.C. 20489 isolate after 20 hrs by twofold serial dilution technique; details: H.C. 20489, 20 h
In short: (§3)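 Twofold serial dilution MIC in agar plates against Gram-positive strains and multidrug-resistant clinical isolates. Inoculum applied was 10⁵ CFU/plate. Plates with culture medium plus DMSO served as negative control. MIC was read after incubation at 35 °C for 20 h.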

Staphylococcus [4] = experiment: Antimicrobial activity against coagulase-negative Staphylococcus H.A.M. 278 isolate after 20 hrs by twofold serial dilution technique; details: H.A.M. 278, 20 h; in short: as §2
[5] = test system: Mycolicibacterium smegmatis; experiment: Antimicrobial activity against Mycobacterium smegmatis UFPEDA 71 after 20 hrs by twofold serial dilution technique; details: UFPEDA 71, 20 h; in short: as §2
Staphylococcus aureus [6] = experiment: Antimicrobial activity against multidrug-resistant Staphylococcus aureus H.C. 20981 isolate after 20 hrs by twofold serial dilution technique; details: H.C. 20981, 20 h; in short: as §3
NCI-H292 [7] = experiment: Cytotoxicity against human NCI-H292 cells at 1.25 ug/mL after 72 hrs by MTT assay; details: NCI-H292, 72 h, read-out: GI; in short: as §1
Enterococcus faecalis [8] = experiment: Antimicrobial activity against multidrug-resistant Enterococcus faecalis H.C. 21752 isolate after 20 hrs by twofold serial dilution technique; details: H.C. 21752, 20 h; in short: as §3
NCI-H292 [9] = experiment: Cytotoxicity against human NCI-H292 cells at 2.5 ug/mL after 72 hrs by MTT assay; details: NCI-H292, 72 h, read-out: GI; in short: as §1
Escherichia coli = experiment: Antimicrobial activity against Escherichia coli UFPEDA 224 at 300 ug/disk after 24 hrs by disk diffusion method; details: UFPEDA 224, 24 h, read-out: IZ
In short: (§4)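 Preliminary screen by disk diffusion. Paper disks (6 mm) holding 300 µg of compound were placed on agar plates inoculated with a standardized microbial suspension. DMSO-only disks served as negative controls. A mean inhibition zone below 7 mm was scored as no sensitivity. Values are means, n = 3.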

Micrococcus luteus [10] = experiment: Antimicrobial activity against Micrococcus luteus UFPEDA 06 at 300 ug/disk after 24 hrs by disk diffusion method; details: UFPEDA 06, 24 h, read-out: IZ; in short: as §4
Serratia marcescens = experiment: Antimicrobial activity against Serratia marcescens UFPEDA 398 at 300 ug/disk after 24 hrs by disk diffusion method; details: UFPEDA 398, 24 h, read-out: IZ; in short: as §4
Staphylococcus aureus [11] = experiment: Antimicrobial activity against multidrug-resistant Staphylococcus aureus H.C. 20794 isolate after 20 hrs by twofold serial dilution technique; details: H.C. 20794, 20 h; in short: as §3
Staphylococcus [12] = experiment: Antimicrobial activity against coagulase-negative Staphylococcus H.A.M. 338 isolate after 20 hrs by twofold serial dilution technique; details: H.A.M. 338, 20 h; in short: as §2
[13] = test system: Mycolicibacterium smegmatis; experiment: Antimicrobial activity against Mycobacterium smegmatis UFPEDA 71 at 300 ug/disk after 24 hrs by disk diffusion method; details: UFPEDA 71, 24 h, read-out: IZ; in short: as §4
Enterococcus faecalis [14] = experiment: Antimicrobial activity against multidrug-resistant Enterococcus faecalis H.C. 21944 isolate after 20 hrs by twofold serial dilution technique; details: H.C. 21944, 20 h; in short: as §3
Pseudomonas aeruginosa = experiment: Antimicrobial activity against Pseudomonas aeruginosa UFPEDA 39 at 300 ug/disk after 24 hrs by disk diffusion method; details: UFPEDA 39, 24 h, read-out: IZ; in short: as §4
Staphylococcus aureus [15] = experiment: Antimicrobial activity against multidrug-resistant Staphylococcus aureus H.C. 21036 isolate after 20 hrs by twofold serial dilution technique; details: H.C. 21036, 20 h; in short: as §3
HEp-2 [16] = experiment: Cytotoxicity against human Hep2 cells at 1.25 ug/mL after 72 hrs by MTT assay; details: HEp-2, 72 h, read-out: GI; in short: as §1
Staphylococcus aureus [17] = experiment: Antimicrobial activity against Staphylococcus aureus UFPEDA 01 at 300 ug/disk after 24 hrs by disk diffusion method; details: UFPEDA 01, 24 h, read-out: IZ; in short: as §4
Enterococcus faecalis [18] = experiment: Antimicrobial activity against Enterococcus faecalis UFPEDA 138 after 20 hrs by twofold serial dilution technique; details: UFPEDA 138, 20 h; in short: as §2
NCI-H292 [19] = experiment: Cytotoxicity against human NCI-H292 cells at 10 ug/mL after 72 hrs by MTT assay; details: NCI-H292, 72 h, read-out: GI; in short: as §1
Micrococcus luteus [20] = experiment: Antimicrobial activity against Micrococcus luteus UFPEDA 06 after 20 hrs by twofold serial dilution technique; details: UFPEDA 06, 20 h; in short: as §2
Bacillus subtilis [21] = experiment: Antimicrobial activity against Bacillus subtilis UFPEDA 16 after 20 hrs by twofold serial dilution technique; details: UFPEDA 16, 20 h; in short: as §2
NCI-H292 [22] = experiment: Cytotoxicity against human NCI-H292 cells at 5 ug/mL after 72 hrs by MTT assay; details: NCI-H292, 72 h, read-out: GI; in short: as §1
Bacillus subtilis [23] = experiment: Antimicrobial activity against Bacillus subtilis UFPEDA 16 at 300 ug/disk after 24 hrs by disk diffusion method; details: UFPEDA 16, 24 h, read-out: IZ; in short: as §4
Candida albicans [24] = experiment: Antimicrobial activity against Candida albicans UFPEDA 1007 at 300 ug/disk after 48 hrs by disk diffusion method; details: UFPEDA 1007, 48 h, read-out: IZ; in short: as §4
Staphylococcus aureus [25] = experiment: Antimicrobial activity against multidrug-resistant Staphylococcus aureus H.C. 21141 isolate after 20 hrs by twofold serial dilution technique; details: H.C. 21141, 20 h; in short: as §3
Staphylococcus aureus [26] = experiment: Antimicrobial activity against multidrug-resistant Staphylococcus aureus H.C. 20905 isolate after 20 hrs by twofold serial dilution technique; details: H.C. 20905, 20 h; in short: as §3
Enterococcus faecalis [27] = experiment: Antimicrobial activity against multidrug-resistant Enterococcus faecalis H.C. 24962 isolate after 20 hrs by twofold serial dilution technique; details: H.C. 24962, 20 h; in short: as §3
Staphylococcus aureus [28] = experiment: Antimicrobial activity against Staphylococcus aureus UFPEDA 01 after 20 hrs by twofold serial dilution technique; details: UFPEDA 01, 20 h; in short: as §3
HEp-2 [29] = experiment: Cytotoxicity against human Hep2 cells at 2.5 ug/mL after 72 hrs by MTT assay; details: HEp-2, 72 h, read-out: GI; in short: as §1
Enterococcus faecalis [30] = experiment: Antimicrobial activity against multidrug-resistant Enterococcus faecalis H.C. 24708 isolate after 20 hrs by twofold serial dilution technique; details: H.C. 24708, 20 h; in short: as §3
HEp-2 [31] = experiment: Cytotoxicity against human Hep2 cells at 5 ug/mL after 72 hrs by MTT assay; details: HEp-2, 72 h, read-out: GI; in short: as §1
Enterococcus faecalis [32] = experiment: Antimicrobial activity against Enterococcus faecalis UFPEDA 138 at 300 ug/disk after 24 hrs by disk diffusion method; details: UFPEDA 138, 24 h, read-out: IZ; in short: as §4

SMILES: O=C1NC(=S)/C(=C/c2c(Cl)cccc2Cl)S1
- inhibition of growth at 10 µg/mL (HEp-2 [1]): 8.73%
- MIC (Candida albicans [2]): 32 µg/mL (≈ 110 µM)
- MIC (Staphylococcus aureus [3]): 4 µg/mL (≈ 13.8 µM)
- MIC (Staphylococcus [4]): 4 µg/mL (≈ 13.8 µM)
- MIC [5]: 4 µg/mL (≈ 13.8 µM)
- MIC (Staphylococcus aureus [6]): 8 µg/mL (≈ 27.6 µM)
- inhibition of growth at 1.25 µg/mL (NCI-H292 [7]): 4.36%
- MIC (Enterococcus faecalis [8]): 8 µg/mL (≈ 27.6 µM)
- inhibition of growth at 2.5 µg/mL (NCI-H292 [9]): 7.7%
- zone of inhibition at 300 µg/disc (Escherichia coli): < 7 mm
- zone of inhibition at 300 µg/disc (Micrococcus luteus [10]): 18 mm
- zone of inhibition at 300 µg/disc (Serratia marcescens): < 7 mm
- MIC (Staphylococcus aureus [11]): 4 µg/mL (≈ 13.8 µM)
- MIC (Staphylococcus [12]): 4 µg/mL (≈ 13.8 µM)
- zone of inhibition at 300 µg/disc [13]: 17 mm
- MIC (Enterococcus faecalis [14]): 8 µg/mL (≈ 27.6 µM)
- zone of inhibition at 300 µg/disc (Pseudomonas aeruginosa): < 7 mm
- MIC (Staphylococcus aureus [15]): 8 µg/mL (≈ 27.6 µM)
- inhibition of growth at 1.25 µg/mL (HEp-2 [16]): -9.16%
- zone of inhibition at 300 µg/disc (Staphylococcus aureus [17]): 20 mm
- MIC (Enterococcus faecalis [18]): 16 µg/mL (≈ 55.1 µM)
- inhibition of growth at 10 µg/mL (NCI-H292 [19]): 32.8%
- MIC (Micrococcus luteus [20]): 16 µg/mL (≈ 55.1 µM)
- MIC (Bacillus subtilis [21]): 8 µg/mL (≈ 27.6 µM)
- inhibition of growth at 5 µg/mL (NCI-H292 [22]): 10.3%
- zone of inhibition at 300 µg/disc (Bacillus subtilis [23]): 20 mm
- zone of inhibition at 300 µg/disc (Candida albicans [24]): 15 mm
- MIC (Staphylococcus aureus [25]): 8 µg/mL (≈ 27.6 µM)
- MIC (Staphylococcus aureus [26]): 4 µg/mL (≈ 13.8 µM)
- MIC (Enterococcus faecalis [27]): 16 µg/mL (≈ 55.1 µM)
- MIC (Staphylococcus aureus [28]): 4 µg/mL (≈ 13.8 µM)
- inhibition of growth at 2.5 µg/mL (HEp-2 [29]): -4.24%
- MIC (Enterococcus faecalis [30]): 16 µg/mL (≈ 55.1 µM)
- inhibition of growth at 5 µg/mL (HEp-2 [31]): -2.39%
- zone of inhibition at 300 µg/disc (Enterococcus faecalis [32]): < 7 mm

SMILES: O=C1NC(=S)/C(=C/c2ccc(Cl)c(Cl)c2)S1
- inhibition of growth at 10 µg/mL (HEp-2 [1]): 16.4%
- MIC (Candida albicans [2]): 32 µg/mL (≈ 110 µM)
- MIC (Staphylococcus aureus [3]): 2 µg/mL (≈ 6.89 µM)
- MIC (Staphylococcus [4]): 4 µg/mL (≈ 13.8 µM)
- MIC [5]: 32 µg/mL (≈ 110 µM)
- MIC (Staphylococcus aureus [6]): 2 µg/mL (≈ 6.89 µM)
- inhibition of growth at 1.25 µg/mL (NCI-H292 [7]): 9.18%
- MIC (Enterococcus faecalis [8]): 8 µg/mL (≈ 27.6 µM)
- inhibition of growth at 2.5 µg/mL (NCI-H292 [9]): 19.4%
- zone of inhibition at 300 µg/disc (Escherichia coli): < 7 mm
- zone of inhibition at 300 µg/disc (Micrococcus luteus [10]): 27 mm
- zone of inhibition at 300 µg/disc (Serratia marcescens): < 7 mm
- MIC (Staphylococcus aureus [11]): 2 µg/mL (≈ 6.89 µM)
- MIC (Staphylococcus [12]): 2 µg/mL (≈ 6.89 µM)
- zone of inhibition at 300 µg/disc [13]: 20 mm
- MIC (Enterococcus faecalis [14]): 4 µg/mL (≈ 13.8 µM)
- zone of inhibition at 300 µg/disc (Pseudomonas aeruginosa): < 7 mm
- MIC (Staphylococcus aureus [15]): 4 µg/mL (≈ 13.8 µM)
- inhibition of growth at 1.25 µg/mL (HEp-2 [16]): -5.45%
- zone of inhibition at 300 µg/disc (Staphylococcus aureus [17]): 25 mm
- MIC (Enterococcus faecalis [18]): 8 µg/mL (≈ 27.6 µM)
- inhibition of growth at 10 µg/mL (NCI-H292 [19]): 43.3%
- MIC (Micrococcus luteus [20]): 4 µg/mL (≈ 13.8 µM)
- MIC (Bacillus subtilis [21]): 4 µg/mL (≈ 13.8 µM)
- inhibition of growth at 5 µg/mL (NCI-H292 [22]): 35.8%
- zone of inhibition at 300 µg/disc (Bacillus subtilis [23]): 27 mm
- zone of inhibition at 300 µg/disc (Candida albicans [24]): 14 mm
- MIC (Staphylococcus aureus [25]): 2 µg/mL (≈ 6.89 µM)
- MIC (Staphylococcus aureus [26]): 4 µg/mL (≈ 13.8 µM)
- MIC (Enterococcus faecalis [27]): 16 µg/mL (≈ 55.1 µM)
- MIC (Staphylococcus aureus [28]): 4 µg/mL (≈ 13.8 µM)
- inhibition of growth at 2.5 µg/mL (HEp-2 [29]): 5.03%
- MIC (Enterococcus faecalis [30]): 16 µg/mL (≈ 55.1 µM)
- inhibition of growth at 5 µg/mL (HEp-2 [31]): 11%
- zone of inhibition at 300 µg/disc (Enterococcus faecalis [32]): 20 mm

Source: ChEMBL document CHEMBL1158358, “Synthesis, antimicrobial and cytotoxic activities of some 5-arylidene-4-thioxo-thiazolidine-2-ones” (Eur J Med Chem, 2009)
